N-glyco inh: N-linked glycosylation inhibition. D54 ERlucT glycosylation luciferase reporter, 24 h; percent of 100 nM tunicamycin response. reporter increase, % at 12.5 µM. 360,000 tested, 0.23% active;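 active means mean luciferase reporter signal, scaled so untreated is 0 and the glycosylation-blocking control 100, at or above a set limit in every replicate; inconclusive means mean reaches the limit but not every replicate does; inactive means mean below the limit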;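 further: luciferase carries N-glycosylation sites so blocking glycosylation raises the light; 0% = median of neutral control wells and 100% = median of 100 nM tunicamycin wells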
Rtt109 Vps75: C. albicans Rtt109 histone acetyltransferase inhibition; 330,000 tested, 0.16% active; purified Rtt109/Vps75, ThioGlo CoA-SH fluorescence, 4 h; AID 540336; Q5AAJ8; inhibition, % at 34.9 µM;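 active means inhibition of at least 50% in every replicate; inconclusive means best replicate reaches 50% inhibition but some replicates fall short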
Target sequence (Q5AAJ8 whole entry, looked up): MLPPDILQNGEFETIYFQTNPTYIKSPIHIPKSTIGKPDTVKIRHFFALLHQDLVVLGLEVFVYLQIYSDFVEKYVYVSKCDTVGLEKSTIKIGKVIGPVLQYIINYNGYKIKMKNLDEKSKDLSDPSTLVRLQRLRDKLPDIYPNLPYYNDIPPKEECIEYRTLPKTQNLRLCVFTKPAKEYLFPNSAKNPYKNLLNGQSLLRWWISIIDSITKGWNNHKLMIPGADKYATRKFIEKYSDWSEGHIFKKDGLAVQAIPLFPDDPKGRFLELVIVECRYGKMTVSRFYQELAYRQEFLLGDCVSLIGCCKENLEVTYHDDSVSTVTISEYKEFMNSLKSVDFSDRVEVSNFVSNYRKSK
HIV Env fusion: inhibitors of HIV Env-mediated cell fusion | HeLa-JRFL Env/CEM21 cell fusion, luciferase | AID 651610 | inhibition, % at 12.3 µM | 360,000 tested, 1.1% active;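 active means mean replicate inhibition score of at least 50 and every replicate individually at or above 50; inconclusive means only one of the two criteria met; inactive means mean below 50 and not all replicates reaching 50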;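 further: 0% = plate neutral controls and 100% = maraviroc near 300 nM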
Arrestin-AP2 inh: human beta-arrestin and AP2 interaction inhibition | inhibition, % at 10 µM | FITC-arrestin peptide / GST-AP2 beads, flow cytometry; AP2 beta2 appendage carries R879A mutation | AID 504490 | 340,000 tested, 0.31% active;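 active means inhibition above a set limit, near 3 SD of compounds lacking own fluorescence, cut at about 54% in these data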;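 further: plate controls were DMSO wells for no effect and 5 µM unlabelled arrestin peptide for full effect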
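System: GST-AP2 R879A glutathione beads | Also added: FITC-arrestin peptide, 50 nM | Times: 12 min plus 1 h, RT | Signal: Bead flow cytometry, FITC channel | Buffer or medium: PBS with 0.05% Tween 20 and 0.1% BSA | Read-out basis: Percent drop in bead-associated FITC signal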
PAX8 reporter: lowers PAX8-driven luciferase in RMG-I cells. RMG-I TPO-luciferase reporter, SteadyGlo, 24 h. 360,000 tested, 1.2% active. AID 652154. inhibition, % at 12.6 µM;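 active means mean replicate inhibition at least 60% with every replicate also reaching 60%; inconclusive means only one of the two criteria is met; inactive means mean below 60% and not all replicates reaching 60%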;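 further: luciferase light reporting Pax8 driven TPO promoter activity; plate controls were median of neutral control wells for no effect and mitoxantrone controls for full effect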
PfHsp90 yeast 2: growth inhibition of yeast expressing Plasmodium Hsp90. S. cerevisiae expressing PfHsp90, BacTiter-Glo ATP, 48 h; yeast lacking PDR1 and PDR3 efflux regulators. inhibition, % at 9.4 µM. 310,000 tested, 0.32% active;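 active means every replicate shows inhibition above about 80%, whatever the replicate mean, limit read from the data; inconclusive means mean inhibition reaches the set limit but some replicate falls short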;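 further: 0% = DMSO neutral controls and 100% = 20 µM radicicol positive controls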
An asterisk follows results filed as active; i = inactive; ? = inconclusive; · = no result given; [ ] = remark or other dose. In the library only some 2.3% were active in any assay of this set; here they are far more common.

SMILES	N-glyco inh	Rtt109 Vps75	HIV Env fusion	Arrestin-AP2 inh	PAX8 reporter	PfHsp90 yeast 2
O=C(CN1CCOCC1)N1CC2(C1)[C@H](c1ccccc1)[C@H](CO)N2Cc1cccc(F)c1	·	·	·	·	-6.8	·
O=C(C[C@@H]1CC[C@H](NC(=O)c2cccc(F)c2)[C@@H](CO)O1)NCc1ccc(Oc2ccccc2)cc1	·	·	11.4[16.7 µM]	·	22.3	·
CCCC#Cc1ccc([C@@H]2[C@H](C#N)N(S(=O)(=O)c3cccc(F)c3)[C@H]2CO)cc1	·	·	-0.6[16.7 µM]	·	83.1*	·
C[C@H](O)C#Cc1ccc2c(c1)O[C@H](CN(C)Cc1ccc(-c3ccccc3)cc1)[C@@H](C)CN([C@H](C)CO)S2(=O)=O	·	·	·	·	79.9*	·
Cc1cccn2c(=O)c3cc(C(=O)NC4CCCC4)c(=N)n(CCc4ccccc4)c3nc12	29.9*	-0.7	-12.1	13.8	5.8	-22.2
NC(Cc1ccc(Cl)cc1)c1csc(Nc2ccc(C(=O)c3ccccc3)cc2)n1 (centres undefined)	-9.1	·	-4.4	·	18.9	·
Cc1ccc(OCC(=O)NNC(=S)NC(=O)C(C)(C)C)c(Br)c1	0.1	11.6	6.7	35.2	4.7	104.9*
CC1=CC(C)(C)N(C(=O)c2ccccc2)c2ccc(C)cc21	-0.6	-7.8	94.2*	-2.0	·	-0.5
C[C@@H]1CCCCO[C@@H](CN(C)S(=O)(=O)c2cccs2)[C@H](C)CN([C@H](C)CO)C(=O)c2cc(NS(=O)(=O)c3cccs3)ccc2O1	·	·	6.3[16.7 µM]	·	19.8	·
O=C(OCC(=O)C12CC3CC(CC(C3)C1)C2)c1ccc(CO)cc1	-0.6	-15.2	·	-3.9	-80.8	11.1
O=C(CCN1C(=O)/C(=C\c2ccccc2)SC1=S)NCCCN1CCOCC1	1.3	6.0	-20.2	-8.4	24.8	6.0
CO[C@H]1CN(C)C(=O)c2ccc(NC(=O)C3CCOCC3)cc2OC[C@@H](C)N(Cc2cccnc2)C[C@@H]1C	·	·	·	·	14.2	·
CC(=O)C1=C(c2ccc(Br)cc2)C(=O)c2ccccc2C1=O	-6.1	2.8	140.9*	8.9	99.3*	101.7*
COc1cccc(S(=O)(=O)N[C@@H]2C=C[C@@H](CC(=O)NCc3ccncc3)O[C@H]2CO)c1	·	·	-5.4[16.7 µM]	·	4.3	·
COc1ccc(S(=O)(=O)N(C)C[C@@H]2OCCCC[C@H](C)Oc3ccc(NC(=O)NC4CCCCC4)cc3C(=O)N([C@@H](C)CO)C[C@@H]2C)cc1	·	·	26.7[16.7 µM]	·	66.0*	·
Cc1ccc(S(=O)(=O)N(C)C[C@@H]2Oc3ccc(NC(=O)Cc4ccccc4)cc3CC(=O)N([C@H](C)CO)C[C@@H]2C)cc1	·	·	77.0*[16.7 µM]	·	28.8	·
Cc1ccc(S(=O)(=O)c2c(C)cc(C)nc2N2CCOCC2)cc1	0.9	1.2	10.1	4.1	18.5	-7.4
Cc1cnc(NC(=O)c2ccc3c(c2)OCCO3)s1	-17.1	-4.7	51.6	-3.7	98.9*	10.0
CN(Cc1ccccc1)c1nc2nonc2nc1N1CCCC(CN2CCCC2=O)C1 (centres undefined)	6.0	1.5	18.6	3.5	-6.4	-12.0
Nc1ccc(O)cc1C(=O)OCC(=O)c1ccc(C2CCCCC2)cc1	3.1	-0.3	83.8*	17.5	3.8	-30.3
COC(=O)[C@]1(C)N[C@H](CN(C)C(=O)Nc2ccc(Cl)cc2)[C@@H]2C(=O)N(Cc3ccccc3)C(=O)[C@@H]21	1.4	-3.8	79.3*	-3.1	-4.2	-1.4
FC(F)Sc1ccc(-n2c(-c3ccc(Cl)cc3)c[n+]3c2CCC3)cc1	2.9	17.2	8.6	-4.8	67.3*	-7.0
COc1cc2c(cc1NC(=O)CSc1nccn1C)oc1ccccc12	6.7	1.3	-7.6	-4.5	-74.6	5.3
C[C@H](NC(=O)C[C@@H]1C=C[C@@H](NC(=O)Nc2ccc3c(c2)OCO3)[C@H](CO)O1)c1ccccc1	·	·	9.7[16.7 µM]	·	-4.2	·
CCCn1c(CC)nc([N+](=O)[O-])c1S(=O)(=O)c1ccccc1	8.4	10.0	44.0	0.0	82.2*	16.3
SMILES	N-glyco inh	Rtt109 Vps75	HIV Env fusion	Arrestin-AP2 inh	PAX8 reporter	PfHsp90 yeast 2
Cc1ccc([N+](=O)[O-])cc1NC(=O)c1ccc2c(c1)OCO2	3.1	-7.6	5.9	-2.1	19.5	-5.1
Cc1ccc(-n2ncc3c2CCCC3NC(=O)c2ccccc2N2CCOCC2)cc1C (centres undefined)	-0.9	26.2	20.7	24.0	·	114.0*
NC(COCc1ccccc1)c1csc(Nc2ccccn2)n1 (centres undefined)	0.3	·	17.8	·	24.7	·
CO[C@H]1O[C@H](CO)[C@@H](OC(=O)Nc2ccccc2)[C@H](OC(=O)Nc2ccccc2)[C@H]1OC(=O)Nc1ccccc1	·	·	11.5[16.7 µM]	·	42.5	·
COc1ccc([N+](=O)[O-])cc1NS(=O)(=O)c1ccc(C)cc1	-0.6	-0.5	6.1	35.8	6.3	6.0
CC1CCN(CCOc2ccc(OCc3ccccc3)cc2)CC1	-4.2	0.4	·	9.5	118.4*	26.4
CCCCCCCn1c2c(c(=N)c3ccccc31)CCC2	6.8	3.6	44.8	15.0	100.4*	-2.3
COc1ccc(NC(=O)Nc2ccc3c(c2)C(=O)N([C@H](C)CO)C[C@H](C)[C@H](CN(C)C(=O)c2ccccc2)OCCCC[C@H](C)O3)cc1	·	·	60.7*[16.7 µM]	·	3.7	·
COc1ccc(C(=O)Nc2ccc3c(c2)C(=O)N(C)C[C@@H](OC)[C@@H](C)CN[C@H](C)CO3)cc1	·	·	4.2[16.7 µM]	·	-7.2	·
CCOC(=O)SC1=N/C(=C\c2ccc(N(C)C)cc2)C(=O)S1	2.2	-2.2	·	8.5	·	-12.8
CCCN1C[C@@H](C)[C@H](OC)CN(C)C(=O)c2ccc(NC(=O)c3cnccn3)cc2OC[C@@H]1C	·	·	·	·	-11.3	·
CCCC(=O)N1N=C(c2ccccc2)CC1c1cn(C)c2ccccc12 (centres undefined)	-4.8	1.3	27.9	0.7	·	-42.4
Cc1ccc(NN2C(=O)C=C(c3ccc(Cl)cc3)C2=O)cc1	2.0	-9.0	·	-4.1	·	119.7*
O=C(CNC(=S)N(Cc1ccc(F)cc1)C1CCCCC1)NCC1CCCO1 (centres undefined)	1.4	-8.0	-11.6	7.0	3.4	-3.8
CCCNC(=O)C[C@@H]1C[C@@H]2c3cc(NC(=O)Cc4ccncc4)ccc3O[C@@H]2[C@H](CO)O1	·	·	91.1*[16.7 µM]	·	-8.7	·
CC(C)NC(=O)N(C)C[C@H]1OCCCC[C@H](C)Oc2ccc(N(C)C)cc2C(=O)N([C@H](C)CO)C[C@H]1C	·	·	2.6[16.7 µM]	·	-7.2	·
C[C@H](CO)N1C[C@H](C)[C@H](CN(C)C(=O)Nc2ccccc2)Oc2c(NS(C)(=O)=O)cccc2C1=O	·	·	·	·	-19.8	·

Screening data as filed in PubChem.
